Columns and labels:
B16 [1] = assay: Antitumor activity in B16 Melanoma system animals is indicated by survivors on day 4 at a dose of 44 mg/kg intraperitoneally; type: functional, Mus musculus; details: route intraperitoneal
Summary of the method: (§1)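 B16 melanoma, 10^6 cells inoculated ip on day 0. Ip treatment started day 1, schedule Q01Dx09 (one dose daily for 9 days). The score is live animals on day 4 over total animals; early deaths are taken as drug toxicity.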

B16 [2] = assay: Percent of median lifetime of test animals divided by the median lifetime of control animals at a dose of 22 mg/kg intraperitoneally; type: functional, Mus musculus; details: route intraperitoneal
Summary of the method: (§2)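 B16 melanoma inoculated ip (10⁶ cells) on day 0. Daily ip treatment for 9 days (Q01Dx09) begins day 1, dosed per injection in mg/kg. %T/C is the median lifespan of treated animals divided by that of tumored untreated controls, ×100. Cures are animals alive on the last test day. Toxic deaths are assessed on day 4.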

B16 [3] = assay: Difference in body weight in grams between test and control animals at a dose of 22 mg/kg intraperitoneally; type: functional, Mus musculus; details: route intraperitoneal
Summary of the method: (§3)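 B16 melanoma system: 10⁶ tumor cells inoculated ip on day 0. Drug given ip once daily for 9 days (Q01Dx09) starting day 1, dose as mg/kg body weight per injection. Read-out is the body-weight difference in grams, treated minus control animals. Early deaths, taken as toxicity, are scored on day 4.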

B16 [4] = assay: Percent of median lifetime of test animals divided by the median lifetime of control animals at a dose of 2.75 mg/kg intraperitoneally; type: functional, Mus musculus; details: route intraperitoneal; summary of the method: as §2
B16 [5] = assay: Difference in body weight in grams between test and control animals at a dose of 11 mg/kg intraperitoneally; type: functional, Mus musculus; details: route intraperitoneal; summary of the method: as §3
B16 [6] = assay: Antitumor activity in B16 Melanoma system animals is indicated by survivors on day 4 at a dose of 22 mg/kg intraperitoneally; type: functional, Mus musculus; details: route intraperitoneal; summary of the method: as §1
B16 [7] = assay: Difference in body weight in grams between test and control animals at a dose of 2.75 mg/kg intraperitoneally; type: functional, Mus musculus; details: route intraperitoneal; summary of the method: as §3
B16 [8] = assay: Percent of median lifetime of test animals divided by the median lifetime of control animals at a dose of 11 mg/kg intraperitoneally; type: functional, Mus musculus; details: route intraperitoneal; summary of the method: as §2
B16 [9] = assay: Percent of median lifetime of test animals divided by the median lifetime of control animals at a dose of 5.5 mg/kg intraperitoneally; type: functional, Mus musculus; details: route intraperitoneal; summary of the method: as §2
B16 [10] = assay: Percent of median lifetime of test animals divided by the median lifetime of control animals at a dose of 44 mg/kg intraperitoneally; type: functional, Mus musculus; details: route intraperitoneal; summary of the method: as §2
B16 [11] = assay: Antitumor activity in B16 Melanoma system animals is indicated by survivors on day 4 at a dose of 5.5 mg/kg intraperitoneally; type: functional, Mus musculus; details: route intraperitoneal; summary of the method: as §1
B16 [12] = assay: Difference in body weight in grams between test and control animals at a dose of 44 mg/kg intraperitoneally; type: functional, Mus musculus; details: route intraperitoneal; summary of the method: as §3
B16 [13] = assay: Difference in body weight in grams between test and control animals at a dose of 5.5 mg/kg intraperitoneally; type: functional, Mus musculus; details: route intraperitoneal; summary of the method: as §3
B16 [14] = assay: Antitumor activity in B16 Melanoma system animals is indicated by survivors on day 4 at a dose of 11 mg/kg intraperitoneally; type: functional, Mus musculus; details: route intraperitoneal; summary of the method: as §1
B16 [15] = assay: Antitumor activity in B16 Melanoma system animals is indicated by survivors on day 4 at a dose of 2.75 mg/kg intraperitoneally; type: functional, Mus musculus; details: route intraperitoneal; summary of the method: as §1
B16 [16] = assay: Antitumor activity in B16 Melanoma system animals is indicated by survivors on day 4 intraperitoneally; details: Mus musculus, route intraperitoneal
B16 [17] = assay: Antitumor activity in B16 Melanoma system animals is indicated by survivors on day 4 at a dose of 2.5 mg/kg intraperitoneally; type: functional, Mus musculus; parameters: reference not given here; details: route intraperitoneal; summary of the method: as §1
B16 [18] = assay: Difference in body weight in grams between test and control animals at a dose of 10 mg/kg intraperitoneally; type: functional, Mus musculus; details: route intraperitoneal; summary of the method: as §3
B16 [19] = assay: Antitumor activity in B16 Melanoma system animals is indicated by survivors on day 4 at a dose of 1.25 mg/kg intraperitoneally; type: functional, Mus musculus; details: route intraperitoneal; summary of the method: as §1
B16 [20] = assay: Difference in body weight in grams between test and control animals at a dose of 5 mg/kg intraperitoneally; type: functional, Mus musculus; details: route intraperitoneal; summary of the method: as §3
B16 [21] = assay: Percent of median lifetime of test animals divided by the median lifetime of control animals at a dose of 5 mg/kg intraperitoneally; type: functional, Mus musculus; details: route intraperitoneal; summary of the method: as §2
B16 [22] = assay: Antitumor activity in B16 Melanoma system animals is indicated by survivors on day 4 at a dose of 10 mg/kg intraperitoneally; type: functional, Mus musculus; parameters: reference not given here; details: route intraperitoneal; summary of the method: as §1
B16 [23] = assay: Difference in body weight in grams between test and control animals at a dose of 20 mg/kg intraperitoneally; type: functional, Mus musculus; details: route intraperitoneal; summary of the method: as §3
B16 [24] = assay: Percent of median lifetime of test animals divided by the median lifetime of control animals at a dose of 1.25 mg/kg intraperitoneally; type: functional, Mus musculus; details: route intraperitoneal; summary of the method: as §2
B16 [25] = assay: Percent of median lifetime of test animals divided by the median lifetime of control animals at a dose of 2.5 mg/kg intraperitoneally; type: functional, Mus musculus; details: route intraperitoneal; summary of the method: as §2
B16 [26] = assay: Difference in body weight in grams between test and control animals at a dose of 1.25 mg/kg intraperitoneally; type: functional, Mus musculus; details: route intraperitoneal; summary of the method: as §3
B16 [27] = assay: Antitumor activity in B16 Melanoma system animals is indicated by survivors on day 4 at a dose of 5 mg/kg intraperitoneally; type: functional, Mus musculus; details: route intraperitoneal; summary of the method: as §1
B16 [28] = assay: Percent of median lifetime of test animals divided by the median lifetime of control animals at a dose of 10 mg/kg intraperitoneally; type: functional, Mus musculus; details: route intraperitoneal; summary of the method: as §2
B16 [29] = assay: Difference in body weight in grams between test and control animals at a dose of 2.5 mg/kg intraperitoneally; type: functional, Mus musculus; details: route intraperitoneal; summary of the method: as §3
B16 [30] = assay: Percent of median lifetime of test animals divided by the median lifetime of control animals at a dose of 20 mg/kg intraperitoneally; type: functional, Mus musculus; details: route intraperitoneal; summary of the method: as §2
B16 [31] = assay: Antitumor activity in B16 Melanoma system animals is indicated by survivors on day 4 at a dose of 20 mg/kg intraperitoneally; type: functional, Mus musculus; parameters: reference not given here; details: route intraperitoneal; summary of the method: as §1
B16 [32] = assay: Antitumor activity in B16 Melanoma system animals is indicated by survivors on day 4 at a dose of 40 mg/kg intraperitoneally; type: functional, Mus musculus; details: route intraperitoneal; summary of the method: as §1
B16 [33] = assay: Percent of median lifetime of test animals divided by the median lifetime of control animals at a dose of 40 mg/kg intraperitoneally; type: functional, Mus musculus; details: route intraperitoneal; summary of the method: as §2
B16 [34] = assay: Difference in body weight in grams between test and control animals at a dose of 40 mg/kg intraperitoneally; type: functional, Mus musculus; details: route intraperitoneal; summary of the method: as §3

Structure (SMILES) | Activity (B16 [17]) | Weight difference (B16 [18]) | Activity (B16 [19]) | Weight difference (B16 [20]) | T/C (B16 [21]) | Activity (B16 [22]) | Weight difference (B16 [23]) | T/C (B16 [24]) | T/C (B16 [25]) | Weight difference (B16 [26]) | Survivors on day 4 (B16 [27]) | T/C (B16 [28]) | Weight difference (B16 [29]) | T/C (B16 [30]) | Activity (B16 [31]) | Activity (B16 [32]) | T/C (B16 [33]) | Weight difference (B16 [34]) | also measured
CC(=O)OC1C(=O)[C@]2(C)[C@@H](OC(=O)CCC(=O)O)C[C@H]3OC[C@@]3(OC(C)=O)[C@H]2[C@H](OC(=O)c2ccccc2)[C@]2(O)CC(OC(=O)C(OC(=O)CCC(=O)O)C(NC(=O)c3ccccc3)c3ccccc3)C(C)=C1C2(C)C (stereo partly drawn) |  |  |  |  |  |  |  |  |  |  |  |  |  |  |  |  |  |  | Activity (B16 [1]): 10; T/C (B16 [2]): 105%; Weight difference (B16 [3]): 0.3 g; T/C (B16 [4]): 109%; Weight difference (B16 [5]): 0.1 g; Activity (B16 [6]): 10; Weight difference (B16 [7]): -0.3 g; T/C (B16 [8]): 124%; T/C (B16 [9]): 113%; T/C (B16 [10]): 114%; Activity (B16 [11]): 10; Weight difference (B16 [12]): 0 g; Weight difference (B16 [13]): -0.3 g; Activity (B16 [14]): 10; Activity (B16 [15]): 10
CC(=O)OC1C(=O)[C@]2(C)C(O)C[C@H]3OC[C@@]3(OC(C)=O)[C@H]2[C@H](OC(=O)c2ccccc2)[C@]2(O)CC(OC(=O)[C@@H]3OC(=O)N(C(=O)c4ccccc4)[C@H]3c3ccccc3)C(C)=C1C2(C)C (stereo partly drawn) | 10 | -0.1 g | 10 | 0 g | 95% | 10 | -0.2 g | 94% | 88% | -0.2 g | 10 | 100% | -0.3 g | 98% |  |  |  |  | Activity (B16 [16]): 10
CC(=O)OC1C(=O)[C@@]2(C)[C@H]([C@H](OC(=O)c3ccccc3)[C@]3(O)CC(OC(=O)C(OC(=O)CCC(=O)[O-])C(NC(=O)c4ccccc4)c4ccccc4)C(C)=C1C3(C)C)[C@]1(OC(C)=O)CO[C@@H]1C[C@@H]2O.[Na+] (stereo partly drawn) | 10 | 0.6 g | 10 | 0 g | 166% | 10 | -0.2 g | 111% | 159% | 0.1 g | 10 | 183% | 0.4 g | 201% | 10 | 10 | 218% | 0.6 g | 
CC(=O)OC1C(=O)[C@@]2(C)[C@H]([C@H](OC(=O)c3ccccc3)[C@]3(O)CC(OC(=O)C(OC(=O)CCC(=O)O)C(NC(=O)c4ccccc4)c4ccccc4)C(C)=C1C3(C)C)[C@]1(OC(C)=O)CO[C@@H]1C[C@@H]2O (stereo partly drawn) | 10 | 0.4 g |  | 0.4 g | 154% | 10 | 0 g |  | 119% |  | 10 | 159% | 0 g | 154% | 10 | 10 | 185% | 0 g | 

Source: ChEMBL document CHEMBL1124441, “Synthesis of congeners and prodrugs. 3. Water-soluble prodrugs of taxol with potent antitumor activity” (1989)
